Experiment [1] concerns the target 5-hydroxytryptamine receptor 5A (Mus musculus, UniProt P30966). The experiment is described as follows: Binding affinity towards mouse 5-hydroxytryptamine 5A receptor using LSD as radioligand.
Experiment [2] deals with T1, 5-hydroxytryptamine receptor 2C (Rattus norvegicus, UniProt P08909).
T1 sequence (P08909 whole entry): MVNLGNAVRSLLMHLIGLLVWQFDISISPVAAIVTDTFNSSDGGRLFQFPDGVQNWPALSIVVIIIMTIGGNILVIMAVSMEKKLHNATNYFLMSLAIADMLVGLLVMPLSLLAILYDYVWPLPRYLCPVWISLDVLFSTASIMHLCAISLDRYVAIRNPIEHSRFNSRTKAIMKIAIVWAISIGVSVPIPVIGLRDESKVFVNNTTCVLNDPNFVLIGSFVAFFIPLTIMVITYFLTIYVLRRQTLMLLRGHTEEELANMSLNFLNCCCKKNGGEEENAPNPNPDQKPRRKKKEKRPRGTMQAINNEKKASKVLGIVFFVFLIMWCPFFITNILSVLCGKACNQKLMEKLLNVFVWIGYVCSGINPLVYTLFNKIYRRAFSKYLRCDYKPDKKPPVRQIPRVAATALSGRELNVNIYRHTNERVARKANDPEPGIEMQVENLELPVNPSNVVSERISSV
The experiment is described as follows: Binding affinity towards rat 5-hydroxytryptamine 2C receptor expressed in A-9 cells using [3H]mesulergine as radioligand. It is filed as cell-based. In outline: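 Rat 5-HT2C stably expressed in A-9 cells, grown to confluence; washed membranes (~10 μg protein) used. Competition against 2.0 nM [3H]mesulergine with 11 concentrations from 10⁻¹⁰ to 10⁻⁵ M, triplicate. Incubation 30 min, 37 °C, pH 7.4 Tris buffer with EDTA, MgCl2 and ascorbate. 1 μM mesulergine defined nonspecific binding. Filtration, scintillation counting. Ki via Cheng–Prusoff; at least three replicates.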

For experiment [3], the target named is 5-hydroxytryptamine receptor 2A (Rattus norvegicus, UniProt P14842). The experiment can be described thus: Binding affinity towards rat 5-hydroxytryptamine 2A receptor expressed in NIH3T3 cells using [3H]ketanserin as radioligand. It is filed as cell-based. In outline:
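Membranes from confluent NIH-3T3 cells stably expressing rat 5-HT2A, washed by centrifugation in 50 mM Tris-HCl. ~10 μg protein incubated with 0.5 nM [3H]ketanserin and 11 test concentrations (10⁻¹⁰ to 10⁻⁵ M) in triplicate. Incubation was 30 min at 37 °C in Tris/EDTA/MgCl2/ascorbate pH 7.4. Nonspecific binding defined with 10 μM ketanserin. Bound ligand was filtered and counted. Ki from Cheng–Prusoff, ≥3 determinations.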

In experiment [4] the target is T2, 5-hydroxytryptamine receptor 5A (Homo sapiens, UniProt P47898). The experiment is described as follows: Binding affinity towards human 5-hydroxytryptamine 5A receptor using LSD as radioligand.
T2 sequence (P47898 whole entry): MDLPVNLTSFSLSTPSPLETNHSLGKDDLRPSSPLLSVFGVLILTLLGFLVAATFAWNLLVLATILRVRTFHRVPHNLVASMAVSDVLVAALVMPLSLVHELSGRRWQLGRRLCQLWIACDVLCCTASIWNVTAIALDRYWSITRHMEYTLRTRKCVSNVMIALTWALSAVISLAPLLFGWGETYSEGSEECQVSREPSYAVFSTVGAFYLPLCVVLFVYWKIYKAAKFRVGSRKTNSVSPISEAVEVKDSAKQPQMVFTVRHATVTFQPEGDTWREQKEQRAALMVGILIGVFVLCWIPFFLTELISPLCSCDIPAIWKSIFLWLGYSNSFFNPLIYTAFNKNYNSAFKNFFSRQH
For experiment [5], the target named is T2, 5-hydroxytryptamine receptor 5A. The experiment is described as follows: Binding affinity towards 5-hydroxytryptamine 5A receptor using lysergic acid diethylamide (LSD) as radioligand. A digest of the protocol:
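Radioligand competition binding at cloned 5-HT5A receptors (clone supplied by R. Hen). Nonspecific binding defined with 1 μM LSD.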

pKi: −log10 of the molar value.

5-hydroxytryptamine receptor 2A, sequence (P14842 whole entry): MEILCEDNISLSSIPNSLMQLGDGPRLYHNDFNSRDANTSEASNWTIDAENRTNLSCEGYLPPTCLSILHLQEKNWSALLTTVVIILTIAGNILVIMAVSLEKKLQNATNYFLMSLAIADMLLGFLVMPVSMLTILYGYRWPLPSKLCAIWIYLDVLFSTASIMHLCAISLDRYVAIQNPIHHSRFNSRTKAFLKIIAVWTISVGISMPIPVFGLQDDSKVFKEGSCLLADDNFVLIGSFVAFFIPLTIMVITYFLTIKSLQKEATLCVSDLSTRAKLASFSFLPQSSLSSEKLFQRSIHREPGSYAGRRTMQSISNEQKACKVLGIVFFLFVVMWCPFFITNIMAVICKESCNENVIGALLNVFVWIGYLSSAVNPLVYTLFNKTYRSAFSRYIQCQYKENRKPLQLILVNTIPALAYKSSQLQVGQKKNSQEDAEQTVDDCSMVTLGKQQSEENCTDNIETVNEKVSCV
5-hydroxytryptamine receptor 5A (Mus musculus, UniProt P30966), sequence (P30966 whole entry): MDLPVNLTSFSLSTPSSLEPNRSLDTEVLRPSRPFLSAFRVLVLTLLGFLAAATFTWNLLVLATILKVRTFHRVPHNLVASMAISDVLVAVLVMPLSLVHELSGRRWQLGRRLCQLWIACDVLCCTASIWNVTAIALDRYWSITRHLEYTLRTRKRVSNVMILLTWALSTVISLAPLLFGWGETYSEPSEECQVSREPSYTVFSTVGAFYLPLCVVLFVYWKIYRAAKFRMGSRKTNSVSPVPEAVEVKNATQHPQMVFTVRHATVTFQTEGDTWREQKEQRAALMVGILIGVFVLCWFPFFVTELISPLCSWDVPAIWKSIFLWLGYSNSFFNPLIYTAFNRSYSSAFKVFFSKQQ

As a reminder, the pKi is −log10 of the Ki, conventionally taken in molar units. The low end stands for a large Ki, the high end for a small Ki. With `Cn1c2c(c3ccccc31)CN(CCCCCCc1ccccc1)CC2`, the pKi in experiment [1] is 6.36; in experiment [2], 6.28; in experiment [3], 6.73.

Take `Cn1c2c(c3ccccc31)CN(CCCCCc1ccccc1)CC2`: the pKi in experiment [1] is 6.92; in experiment [2] it was 6.00; in experiment [4], 6.76; in experiment [3], 6.89.

For the compound `Cn1c2c(c3ccccc31)CN(CCCO)CC2`, the pKi is 5.96 in experiment [1] and 5.95 in experiment [4].

Consider `Cn1c2c(c3ccccc31)CN(CCC/C(=N/O)c1ccc(F)cc1)CC2`, for which the figures for the pKi in experiment [2], in experiment [4] and in experiment [3] were 6.72, 6.47 and 7.42, respectively.

Turning to `Cn1c2c(c3ccccc31)CN(CCCOc1cccc3ccccc13)CC2`, the pKi in experiment [1] is 6.19; in experiment [2] it was 6.40; in experiment [3], 6.20.

Regarding `c1ccc(OCCCN2CCc3[nH]c4ccccc4c3C2)cc1`, the pKi in experiment [1] was 6.22; in experiment [2], 6.80; in experiment [3] it was 7.70.

On to `Cn1c2c(c3ccccc31)CN(CCCc1ccccc1)CC2`, for which, in experiment [1], the pKi is 6.60.

In the case of `CN(CCCOc1ccc(F)cc1)Cc1cn(C)c2ccccc12`, the pKi in experiment [5] is 5.97.

Turning to `Fc1ccc(OCCCN2CCc3ccccc3C2)cc1`, the pKi in experiment [5] was 6.40. Against the preceding compound, the pKi is 0.43 log units higher.

With `Fc1ccc(OCCCN2CCc3[nH]c4ccccc4c3C2)cc1`, in experiment [1], the pKi was 7.12.

For the compound `Cn1c2c(c3cccc(Cl)c31)CN(CCCOc1ccc(F)cc1)CC2`, the pKi in experiment [1] is 6.23; in experiment [2], 6.65; in experiment [4] it was 6.65; in experiment [3], 6.68.

Take `Cn1c2c(c3ccccc31)CCN(CCCOc1ccccc1)C2`: the negative logarithm of the Ki (pKi) is 6.44 in experiment [1], 6.40 in experiment [2], 6.21 in experiment [4] and 6.82 in experiment [3].

Consider `Cn1c2c(c3ccccc31)CN(CCCOc1ccc(Cl)c(Cl)c1)CC2`, for which the pKi in experiment [4] was 6.70; in experiment [3] it was 6.71.

As to `Cn1c2c(c3ccccc31)CN(CCCOc1ccc(Cl)cc1)CC2`, the figures for the pKi in experiment [4] and in experiment [3] were 6.70 and 6.94, respectively.

`Cn1c2c(c3ccccc31)CN(CCOc1ccc(F)cc1)CC2`: the pKi in experiment [2] was 6.63; in experiment [4], 6.03; in experiment [3] it was 6.76.

In the case of `CCn1c2c(c3ccccc31)CN(CCCOc1ccccc1)CC2`, the pKi in experiment [1] was 7.12; in experiment [2], 6.67; in experiment [4], 7.00; in experiment [3], 7.30.

In the case of `COc1cccc2c3c(n(C)c12)CCN(CCCOc1ccc(F)cc1)C3`, the pKi in experiment [1] is 5.91; in experiment [2], 6.65; in experiment [4] it was 5.86; in experiment [3], 6.92.

With `COc1ccc2c(c1)c1c(n2C)CCN(CCCOc2ccc(F)cc2)C1`, the pKi in experiment [1] is 7.01; in experiment [2], 6.82; in experiment [4], 6.78; in experiment [3], 7.42.

For the compound `Cn1c2c(c3ccccc31)CN(CCCOc1ccccc1)CC2`, the pKi in experiment [1] was 7.60; in experiment [2], 6.55; in experiment [4] it was 7.00; in experiment [3], 7.15.

In turn, `CC1=NCCc2c1n(C)c1ccccc21` showed a pKi in experiment [5] below 5.00.

For the compound `COc1ccc(CCCCN2CCc3c(c4ccccc4n3C)C2)cc1`, the pKi was 7.05 in experiment [1], 6.00 in experiment [2] and 6.38 in experiment [3].

As to `Fc1ccc(OCCCN2CCCCC2)cc1`, the pKi in experiment [5] is below 5.00.

In the case of `O=C(CCCN1CCc2c([nH]c3ccccc23)C1)c1ccccc1`, the pKi in experiment [1] was 6.26; in experiment [2], 6.94; in experiment [3] it was 7.80.

For the compound `COc1ccc2c3c([nH]c2c1)C(C)NCC3` (stereo unspecified), the pKi in experiment [5] was below 5.00.

For `Cn1c2c(c3ccccc31)CN(CCCC(=O)c1ccc(F)cc1)CC2`, the pKi in experiment [1] was 6.94; in experiment [2], 7.22; in experiment [3] it was 7.22.

`Cn1c2c(c3ccccc31)CN(CCCCc1ccccc1)CC2` gave a pKi in experiment [1] of 6.89.

As for `Cn1c2c(c3ccccc31)CN(CCCC(=O)c1ccccc1)CC2`, the pKi is 6.87 in experiment [1], 6.77 in experiment [4] and 7.66 in experiment [3].

For the compound `Cn1c2c(c3ccccc31)CN(CC#CCCc1ccccc1)CC2`, the pKi was 5.77 in experiment [1] and 5.75 in experiment [4].

As for `Cn1c2c(c3ccccc31)CN(CCCOc1ccc([N+](=O)[O-])cc1)CC2`, the pKi in experiment [2] was 6.52; in experiment [4] it was 6.60; in experiment [3] it was 6.55.

Take `c1ccc(Cn2c3c(c4ccccc42)CN(CCCOc2ccccc2)CC3)cc1`: the pKi was 6.06 in experiment [1], 7.05 in experiment [2] and 7.19 in experiment [3].

Consider `Cn1c2c(c3ccccc31)CN(C/C=C\CCc1ccccc1)CC2`, for which the pKi in experiment [1] was 6.48; in experiment [2], 6.55; in experiment [4], 6.68; in experiment [3], 6.92.

Compound `COc1ccc2[nH]c3c(C)nccc3c2c1` gave a pKi in experiment [5] below 5.00.

Turning to `Cn1c2c(c3ccccc31)CN(CCCOCc1ccccc1)CC2`, the pKi in experiment [1] was 6.53; in experiment [2] it was 6.19; in experiment [3] it was 6.65.

The compound `O=C(CCCN1CCc2[nH]c3ccccc3c2C1)c1ccc(F)cc1` gave a pKi in experiment [1] of 6.29.

`Cn1c2c(c3cc(Cl)ccc31)CN(CCCOc1ccc(F)cc1)CC2`: the pKi is 6.74 in experiment [1], 6.52 in experiment [2], 6.57 in experiment [4] and 6.89 in experiment [3].

Turning to `COc1ccc2[nH]c3c(c2c1)CCN=C3C`, the pKi in experiment [5] is below 5.00.

As for `Cn1c2c(c3ccccc31)CN(CCCC(O)c1ccc(F)cc1)CC2` (stereo unspecified), the pKi was 6.65 in experiment [1], 6.41 in experiment [2], 6.55 in experiment [4] and 6.80 in experiment [3].

On to `Cn1c2c(c3ccccc31)CN(CCCOc1ccc3ccccc3c1)CC2`, for which the pKi in experiment [1] was 6.18; in experiment [2], 6.52; in experiment [3] it was 6.32.

For `COc1ccc(OCCCN2CCc3c(c4ccccc4n3C)C2)cc1`, the pKi is 6.46 in experiment [4] and 7.00 in experiment [3].

In turn, `Cn1ccc2c1CCN(CCCOc1ccc(F)cc1)C2` gave a pKi in experiment [5] of 5.72.

Turning to `Cn1c2c(c3ccccc31)CN(CCCCc1ccc(F)cc1)CC2`, the pKi in experiment [1] is 7.02; in experiment [3] it was 7.19.

Turning to `Cn1c2c(c3ccccc31)CC(CCCOc1ccc(N)cc1)CC2` (stereo unspecified), the negative logarithm of the Ki (pKi) in experiment [5] is below 5.00.

In the case of `c1ccc(OCCCN2CCc3c([nH]c4ccccc34)C2)cc1`, the values for the pKi in experiment [1], in experiment [2] and in experiment [3] were 6.47, 6.51 and 7.30, respectively.

Regarding `Cn1c2c(c3ccccc31)CN(CCCOc1ccc(N)cc1)CC2`, the pKi in experiment [2] was 6.52; in experiment [4], 6.72; in experiment [3], 6.55.

For the compound `Cn1c2c(c3ccccc31)CN(C/C=C/CCc1ccccc1)CC2`, the pKi in experiment [1] was 6.46; in experiment [2], 6.61; in experiment [4], 6.73; in experiment [3] it was 7.22.

As for `COc1ccc2c3c([nH]c2c1)CNCC3`, in experiment [5], the pKi is below 5.00.

As to `CN(C)CCCOc1ccc(F)cc1`, in experiment [5], the pKi was below 5.00.

In experiment [3], `Cn1c2c(c3ccccc31)CNCC2` had a pKi of 5.51.

Take `Cn1c2c(c3ccccc31)CN(CCCOc1ccc(F)cc1)CC2`: the pKi in experiment [1] was 7.89; in experiment [2], 7.12; in experiment [3], 7.52.

With `COc1ccc2c3c([nH]c2c1)C=NCC3` [CGS-19281A], in experiment [5], the pKi is below 5.00.

In turn, `COc1ccc2c3c([nH]c2c1)C(C)=NCC3` [HARMALINE] had a pKi in experiment [5] below 5.00.

As to `CC1=NCCc2c1[nH]c1cc(O)ccc21` [HARMALOL], in experiment [5], the pKi was below 5.00.

For the compound `COc1ccc2c(c1)[nH]c1c(C)nccc12` [HARMINE], the pKi in experiment [5] was below 5.00.

Take `CC1NCCc2c1[nH]c1ccccc21` (stereo unspecified) [TETRAHYDROHARMAN]: in experiment [5], the pKi is below 5.00.

Compound `c1ccc2c3c([nH]c2c1)CNCC3` [TRYPTOLINE] gave a pKi in experiment [5] of 5.49.

Values taken from ChEMBL document CHEMBL1145074, “Binding of tetrahydrocarboline derivatives at human 5-HT5A receptors” (J Med Chem, 2003).
